Source: ChEMBL document CHEMBL4257580, “Tanshinone-IIA-Based Analogues of Imidazole Alkaloid Act as Potent Inhibitors To Block Breast Cancer Invasion and Metastasis in Vivo” (J Med Chem, 2018)
pIC50: −log10 of the molar value.

Tests used:
MDA-MB-231 = assay: Antiproliferative activity against human MDA-MB-231 cells after 72 hrs by MTT assay; type: functional, cell-based; conditions: MDA-MB-231, 72 h
Method in brief: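 MDA-MB-231 cells grown in DMEM with 10% FBS and penicillin/streptomycin at 37 °C under 5% CO2. Seeded at 5×10^3 cells/well for 24 h, then exposed to compound across a concentration range for 72 h. MTT (5 mg/mL in PBS) added for 5 h, formazan dissolved in DMSO, absorbance read at 570 nm. Three repeats.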

HepG2 = assay: Antiproliferative activity against human HepG2 cells after 72 hrs by MTT assay; type: functional, cell-based; conditions: HepG2, 72 h
Method in brief: (§1)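 A549, HeLa, HepG2 and normal liver L02 cells kept in DMEM with 10% FBS at 37 °C under 5% CO2. Plated at 5×10^3 cells/well for 24 h, then treated with graded concentrations for 72 h. Viability measured by MTT reduction (5 h), formazan dissolved in DMSO and read at 570 nm. Three repeats.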

HeLa = assay: Antiproliferative activity against human HeLa cells after 72 hrs by MTT assay; type: functional, cell-based; method in brief: as §1
A549 = assay: Antiproliferative activity against human A549 cells after 72 hrs by MTT assay; type: functional, cell-based; conditions: A549, 72 h; method in brief: as §1
L02 = assay: Antiproliferative activity against human L02 cells after 72 hrs by MTT assay; type: cell-based; conditions: L02, 72 h; method in brief: as §1

| Structure (SMILES) | pIC50 (MDA-MB-231) | pIC50 (HepG2) | pIC50 (HeLa) | pIC50 (A549) | pIC50 (L02) |
| --- | --- | --- | --- | --- | --- |
| Cc1coc2c3ccc4c(c3c3[nH]c(-c5cccc([N+](=O)[O-])c5)nc3c12)CCCC4(C)C | 4.31 | 4.47 | < 3.52 | 4.20 | < 3.52 |
| Cc1coc2c3ccc4c(c3c3[nH]c(-c5cccc(C(F)(F)F)c5)nc3c12)CCCC4(C)C | 4.28 | 4.36 | 4.16 | 4.50 | 4.26 |
| COc1cccc2c1C(=O)c1c(O)c3c(c(O)c1C2=O)C[C@@](O)(C(=O)CO)C[C@@H]3O[C@H]1C[C@H](N)[C@H](O)[C@H](C)O1 [DOXORUBICIN] | 5.07 | 5.37 | 5.06 | 5.47 | 5.44 |
| Cc1coc2c3ccc4c(c3c3[nH]c(-c5ccc(C(F)(F)F)cc5)nc3c12)CCCC4(C)C | 4.35 | 4.60 | 4.19 | 4.31 | 4.51 |
| Cc1coc2c3ccc4c(c3c3[nH]c(-c5ccccc5[N+](=O)[O-])nc3c12)CCCC4(C)C | 4.63 | 4.61 | 3.94 | 3.69 | < 3.52 |
| Cc1coc2c3ccc4c(c3c3[nH]c(-c5ccccc5C(F)(F)F)nc3c12)CCCC4(C)C | 4.62 | 4.42 | 4.21 | 4.59 | 4.03 |
| Cc1coc2c3ccc4c(c3c3[nH]c(-c5cccc(O)c5)nc3c12)CCCC4(C)C | 4.59 | 4.43 | 4.28 | 4.74 | 4.48 |
| COc1cccc(-c2nc3c([nH]2)c2c4c(ccc2c2occ(C)c32)C(C)(C)CCC4)c1 | 4.28 | 4.55 | 4.17 | 4.40 | < 3.52 |
| COc1ccccc1-c1nc2c([nH]1)c1c3c(ccc1c1occ(C)c21)C(C)(C)CCC3 | 3.96 | 3.90 | < 3.52 | 4.34 | 4.06 |
| Cc1coc2c3ccc4c(c3c3[nH]c(-c5ccc([N+](=O)[O-])cc5)nc3c12)CCCC4(C)C | 4.51 | 4.51 | 3.80 | 4.60 | < 3.52 |
| Cc1coc2c1C(=O)C(=O)c1c-2ccc2c1CCCC2(C)C [TANSHINONE IIA] | 3.94 | 4.18 | 3.71 | 4.27 | 4.11 |
| COc1ccc(-c2nc3c([nH]2)c2c4c(ccc2c2occ(C)c32)C(C)(C)CCC4)cc1 | 4.68 | 4.86 | 4.21 | 4.45 | 4.08 |
| Cc1coc2c3ccc4c(c3c3[nH]c(-c5ccccc5O)nc3c12)CCCC4(C)C | 4.69 | 4.58 | 4.07 | 5.31 | 4.28 |
